Sampled rows, rich in hits. Any-hit rate of the full collection: about 2%.
VLA-4 inh – inhibition in human VLA-4 binding assay, primary screen, VLA-4 allosteric modulator project, MLPCN library, flow cytometry, VLA-4 expressing cells. Integrin alpha-4 (Homo sapiens), P13612. ligand binding flow cytometry. inhibition, % (about 7 µM as worked out from the volumes in the protocol). 0.2% of 330,000 active; in the data active means inhibition above about 50%
ABCB6 inh 2 – ABCB6 transporter inhibitors, primary screen, K562-ABCB6 cells, flow cytometry, MLPCN library. fluorescence ratio to DMSO, % at 10 µM. 0.19% of 360,000 active. ATP-binding cassette sub-family B member 6 (Homo sapiens), Q9NP58. K562-ABCB6 porphyrin accumulation, 1 h; hits give low values. AID 602162, 2011;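 active means fluorescence ratio to DMSO below 75%, the collection mean minus 3 SD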;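 further: signal is porphyrin accumulated inside mitochondria; 100% equals median channel fluorescence of DMSO control wells; lower ratio means ABCB6 inhibition with less porphyrin fluorescence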
MT1-MMP act inh – blockers of MT1-MMP proenzyme processing, primary screen, HT1080 RFP-PRO-GFP cells, GFP/RFP fluorescence. GFP/RFP ratio change, % at 20 µM. Matrix metalloproteinase-14 (Homo sapiens), P50281. AID 651647, 2012. 0.061% of 360,000 active. GFP/RFP ratio fluorescence, overnight; percent of plate control window, DMSO zero;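 active means GFP/RFP ratio change of at least 30% with cell ATP level not reduced by more than half and red fluorescence within 50% of control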
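Material – HT1080 RFP-PRO-GFP cells · Control set – DMSO wells and RFP-L50D-GFP cells · Incubation – overnight cell settling, then overnight compound exposure, 37 °C, 5% CO2 · Compound dosing – single-point 20 µM compound, 1% DMSO · Read-out – GFP/RFP fluorescence ratio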
DAGLB inh – DAGLB lipase inhibitors, primary screen, biochemical, fluorescence, HTS. Diacylglycerol lipase-beta (Homo sapiens), Q8NCG7. HEK293T DAGLB membrane lysate, EnzChek fluorogenic substrate. inhibition, % at 5.17 µM. 0.059% of 340,000 active. AID 504411, 2011; in the data active means inhibition above about 34%;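 further: 0% = enzyme with vehicle and 100% = wells lacking enzyme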
Exocytosis inh – LAMP-1 surface exposure blockers, TALL-104 cells – cell-based, flow cytometry, MLPCN library, primary screen; TALL-104 LAMP-1 surface exposure; cells stimulated with thapsigargin and PMA; inhibition, % at 10 µM; 0.66% of 360,000 active;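 active means inhibition above about 55%, limit read from the data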
FGF22 binding – binders of human FGF22 protein, primary screen, FGF22 synaptogenesis inhibitor project, biophysical, thermal shift, single point. Fibroblast growth factor 22 (Homo sapiens), Q9HCT0. recombinant FGF22 thermal shift, SYPRO orange fluorescence; percent of sucrose octasulfate shift, DMSO zero. activity (Tm shift, normalised), % at 9.99 µM. 1.5% of 340,000 active. AID 651658, 2012;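 active means mean Tm shift, scaled 0 neutral to 100 positive control, at about 1.3% or above, every replicate too, limit read from the data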
* = called active by the depositor.

For CCNC(=O)CC1C(=O)N(c2ccc(F)cc2)C(=S)N1CCc1ccncc1 (centres undefined) the results were VLA-4 inh 16, ABCB6 inh 2 91, MT1-MMP act inh 0, DAGLB inh 0, Exocytosis inh -4 and FGF22 binding 0.
For O=C(O)c1ccc(Cl)c(S(=O)(=O)N(Cc2ccccc2)c2ccc(F)cc2)c1 the results were VLA-4 inh 4, ABCB6 inh 2 98, MT1-MMP act inh -5, DAGLB inh 7, Exocytosis inh 2 and FGF22 binding 0.
For Cc1nc(COC(=O)c2ccc(CO)cc2)cs1 the results were VLA-4 inh 8, ABCB6 inh 2 91, MT1-MMP act inh 1, DAGLB inh -1 and Exocytosis inh -3.
For Cc1cc2c(c(=O)o1)[C@@]1(C(=O)N(C)c3ccc([N+](=O)[O-])cc31)C1=C(CCCC1=O)O2 the results were FGF22 binding 41.
`O=C(CSc1ncnc2ccccc12)Nc1cccc(S(=O)(=O)N2CCCC2)c1` gave VLA-4 inh 1, ABCB6 inh 2 96, MT1-MMP act inh -2, Exocytosis inh 5 and FGF22 binding 43*.
`CCOc1cc(CNCC(C)C)cc(Cl)c1OCc1ccccc1` gave VLA-4 inh 26, ABCB6 inh 2 86, MT1-MMP act inh -2, DAGLB inh -4, Exocytosis inh 7 and FGF22 binding 44*.
For C[C@H](CO)N1C[C@H](C)[C@@H](CN(C)Cc2ccc(C(=O)O)cc2)Oc2ccc(NC(=O)Nc3ccc(F)cc3)cc2CC1=O the results were FGF22 binding 0.
Screening CC(C)c1c(C(=O)N/N=C/c2cccc3ccccc23)nnn1-c1nonc1N returned VLA-4 inh 3, ABCB6 inh 2 105, MT1-MMP act inh 2, DAGLB inh -3, Exocytosis inh 8 and FGF22 binding 0.
Screening COc1ccccc1N1CCN(C(=O)CCc2ccccc2)CC1 returned VLA-4 inh 17, ABCB6 inh 2 99, MT1-MMP act inh 2, DAGLB inh 8, Exocytosis inh -2 and FGF22 binding 0.
For Fc1ccc(N2CCN(Cc3cnc(N4CCOCC4)s3)CC2)cc1 the results were VLA-4 inh -11, ABCB6 inh 2 98, MT1-MMP act inh -1, DAGLB inh -1, Exocytosis inh 0 and FGF22 binding 43*.
For CCn1cc(C(=O)O)c(=O)c2cc(F)c(N/N=C/c3ccccc3[N+](=O)[O-])cc21 the results were VLA-4 inh -1, ABCB6 inh 2 96, MT1-MMP act inh -20, DAGLB inh -1, Exocytosis inh 72* and FGF22 binding 1.
For Cc1ccc(S(=O)(=O)N[C@H]2CC[C@H](CCn3cc(-c4ccccc4F)nn3)O[C@@H]2CO)cc1 the results were FGF22 binding 0.
Screening CC1=C(C(=O)OC(C)C)C(c2ccc(Cl)cc2)n2c(sc(=Cc3ccc(OCC(=O)O)cc3)c2=O)=N1 (centres undefined) returned ABCB6 inh 2 99, MT1-MMP act inh -15, Exocytosis inh -8 and FGF22 binding 4.2*.
Screening CCCCCOc1ccc(Br)cc1CSC(=N)N returned ABCB6 inh 2 98, MT1-MMP act inh -28, DAGLB inh 1, Exocytosis inh 47 and FGF22 binding 44*.
Screening O=C(NC(=S)Nc1cc(S(=O)(=O)N2CCOCC2)ccc1O)c1ccco1 returned VLA-4 inh -11, ABCB6 inh 2 101, MT1-MMP act inh 1, DAGLB inh 2, Exocytosis inh 1 and FGF22 binding 5.5*.

High-throughput results as filed in PubChem BioAssay.
